Source: EPA's CvTdb concentration-time database

Columns and labels:
Rat [1] = assay: concentration in plasma after dosing; settings: 2 min; dosed: Pyridine; 10 mg/kg; iv; Male; F344
Rat [2] = assay: concentration in plasma after dosing; settings: 0.25 h; dosed: Pyridine; 10 mg/kg; iv; Male; F344
Rat [3] = assay: concentration in plasma after dosing; settings: 20 min; dosed: Pyridine; 10 mg/kg; iv; Male; F344
Rat [4] = assay: concentration in plasma after dosing; settings: dosed: Pyridine, 25 mg/kg, oral, Male, F344
Rat [5] = assay: concentration in plasma after dosing; settings: 0.25 h; dosed: Pyridine; 10 mg/kg; iv; Male; F344; remark: listed apart in the source
Rat [6] = assay: concentration in plasma after dosing; settings: dosed: Pyridine, 25 mg/kg, oral, Male, F344; remark: listed apart in the source
Mouse [7] = assay: concentration in plasma after dosing; settings: 10 min; dosed: 2-Hydroxy-4-methoxybenzophenone; 500 mg/kg; oral; Male; B6C3F1
Rat [8] = assay: concentration in plasma after dosing; settings: dosed: 2-Hydroxy-4-methoxybenzophenone, 500 mg/kg, oral, Female, F344
Mouse [9] = assay: concentration in plasma after dosing; settings: 10 min; dosed: 2-Hydroxy-4-methoxybenzophenone; 50 mg/kg; iv; Male; B6C3F1
Mouse [10] = assay: concentration in plasma after dosing; settings: 10 min; dosed: 2-Hydroxy-4-methoxybenzophenone; 250 mg/kg; oral; Male; B6C3F1
Mouse [11] = assay: concentration in plasma after dosing; settings: dosed: 2-Hydroxy-4-methoxybenzophenone, 100 mg/kg, oral, Male, B6C3F1
Mouse [12] = assay: concentration in plasma after dosing; settings: 3 h; dosed: 2-Hydroxy-4-methoxybenzophenone; 50 mg/kg; iv; Male; B6C3F1
Mouse [13] = assay: concentration in plasma after dosing; settings: 0.25 h; dosed: 2-Hydroxy-4-methoxybenzophenone; 50 mg/kg; iv; Male; B6C3F1
Mouse [14] = assay: concentration in plasma after dosing; settings: 3 h; dosed: 2-Hydroxy-4-methoxybenzophenone; 250 mg/kg; oral; Male; B6C3F1
Rat [15] = assay: concentration in plasma after dosing; settings: 1.5 h; dosed: alpha-Thujone; 25 mg/kg; oral; Male; Harlan Sprague Dawley
Rat [16] = assay: concentration in plasma after dosing; settings: 5 min; dosed: alpha-Thujone; 50 mg/kg; oral; Female; Harlan Sprague Dawley
Rat [17] = assay: concentration in brain after dosing; settings: 2.5 h; dosed: 76231-76-0; 3.0 mg/kg; iv; Female; F344
Rat [18] = assay: concentration in brain after dosing; settings: 1.5 h; dosed: alpha-Thujone; 25 mg/kg; oral; Male; Harlan Sprague Dawley
Rat [19] = assay: concentration in liver after dosing; settings: 6 h; dosed: Perfluorohexane-1-sulphonic acid – potassium salt; 16 mg/kg; oral; Female; F344
Rat [20] = assay: concentration in brain after dosing; settings: 6 h; dosed: Perfluorohexane-1-sulphonic acid – potassium salt; 16 mg/kg; oral; Female; Harlan Sprague Dawley
Rat [21] = assay: concentration in kidney after dosing; settings: dosed: Perfluorohexane-1-sulphonic acid – potassium salt, 16 mg/kg, oral
Rat [22] = assay: concentration in liver after dosing; settings: 12 h; dosed: Perfluorohexane-1-sulphonic acid – potassium salt; 16 mg/kg; oral; Female; F344
Rat [23] = assay: concentration in kidney after dosing; settings: 48 h; dosed: Perfluorohexane-1-sulphonic acid – potassium salt; 16 mg/kg; oral; Female; Harlan Sprague Dawley
Hamster [24] = assay: concentration in plasma after dosing; settings: dosed: 2,4-Dichlorophenoxyacetic acid, 2.0 mg/kg, oral, Male, Syrian Golden
In short: (§1)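 Points were largely digitised from plot screenshots with WebPlotDigitizer or otherwise copied from tables, and they remain in the units each source reported. They come from published in vivo toxicokinetic studies and two structured collections. Sampling and analytical methods follow each source and were often not reported.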

Hamster [25] = assay: concentration in plasma after dosing; settings: dosed: 2,4-Dichlorophenoxyacetic acid, 8.0 mg/kg, iv, Male, Syrian Golden
In short: as §1

Mouse [26] = assay: concentration in plasma after dosing; settings: 2.5 min; dosed: 2,4-Dichlorophenoxyacetic acid; 1.0 mg/kg; oral; Male; B6C3F1
Rat [27] = assay: concentration in plasma after dosing; settings: dosed: Methyleugenol, 37 mg/kg, iv, Female, F344
Rat [28] = assay: concentration in plasma after dosing; settings: dosed: Methyleugenol, 37 mg/kg, iv, Female, F344; remark: listed apart in the source
Rat [29] = assay: concentration in plasma after dosing; settings: dosed: Methyleugenol, 37 mg/kg, iv, Male, F344
Rat [30] = assay: concentration in plasma after dosing; settings: dosed: Methyleugenol, 37 mg/kg, oral, Female, F344/N
Rat [31] = assay: concentration in plasma after dosing; settings: 1.5 h; dosed: Primidone; 30 mg/kg; oral; Male; F344

In the case of c1ccncc1 [Pyridine], the concentration in plasma (Rat [1]) is reported as 1310 ng/mL, the concentration in plasma (Rat [2]) is reported as 4510 ng/mL and the concentration in plasma (Rat [3]) is reported as 4020 ng/mL. It also gave a concentration in plasma (Rat [4]; 0.5 h) of 18700 ng/mL, a concentration in plasma (Rat [4]; 6 h) of 16200 ng/mL and a concentration in plasma (Rat [5]) of 4870 ng/mL. It also gave a concentration in plasma (Rat [6]; 5 min) of 7460 ng/mL and a concentration in plasma (Rat [6]; 4 h) of 15900 ng/mL.
O=C(c1ccccc1)c1ccc(O)cc1O [2,4-Dihydroxybenzophenone] was tested, and the concentration in plasma (Mouse [7]) was 856 ng/mL, the concentration in plasma (Rat [8]; 10 min) was 116 ng/mL and the concentration in plasma (Rat [8]; 10 h) was 206 ng/mL. The concentration in plasma (Mouse [9]) was 3890 ng/mL, the concentration in plasma (Mouse [10]) was 415 ng/mL and the concentration in plasma (Mouse [11]; 2.5 min) was 185 ng/mL. It also gave a concentration in plasma (Mouse [11]; 10 min) of 301 ng/mL, a concentration in plasma (Mouse [11]; 0.25 h) of 433 ng/mL and a concentration in plasma (Mouse [11]; 2 h) of 177 ng/mL. It also gave a concentration in plasma (Mouse [11]; 3 h) of 119 ng/mL, a concentration in plasma (Mouse [12]) of 202 ng/mL and a concentration in plasma (Mouse [13]) of 1970 ng/mL. The concentration in plasma (Mouse [14]) was 316 ng/mL.
Molecule CC(C)[C@]12CC(=O)[C@H](C)[C@H]1C2 [alpha-Thujone] has a concentration in plasma (Rat [15]) of 95.4 ng/mL, a concentration in plasma (Rat [16]) of 343 ng/mL and a concentration in brain (Rat [17]) of 15.2 ng/g. It also gave a concentration in brain (Rat [18]) of 592 ng/g.
Molecule O=S(=O)([O-])C(F)(F)C(F)(F)C(F)(F)C(F)(F)C(F)(F)C(F)(F)F.[K+] [Perfluorohexane-1-sulphonic acid – potassium salt] has a concentration in liver (Rat [19]) of 87400 ng/g, a concentration in brain (Rat [20]) of 1090 ng/g and a concentration in kidney (Rat [21]; 3 h, Female, F344) of 29100 ng/g. It also gave a concentration in kidney (Rat [21]; 3 h, Female, Harlan Sprague Dawley) of 29000 ng/g, a concentration in kidney (Rat [21]; 6 h, Female, F344) of 37500 ng/g and a concentration in kidney (Rat [21]; 6 h, Female, Harlan Sprague Dawley) of 39200 ng/g. For the same molecule, the concentration in kidney (Rat [21]; 12 h, Female, F344) was 41400 ng/g, the concentration in kidney (Rat [21]; 12 h, Female, Harlan Sprague Dawley) was 26200 ng/g and the concentration in kidney (Rat [21]; 24 h, Female, F344) was 38500 ng/g. It also gave a concentration in kidney (Rat [21]; 24 h, Female, Harlan Sprague Dawley) of 17200 ng/g, a concentration in kidney (Rat [21]; 48 h, Female, Harlan Sprague Dawley) of 7840 ng/g and a concentration in kidney (Rat [21]; 96 h, Female, Harlan Sprague Dawley) of 5860 ng/g. It also gave a concentration in kidney (Rat [21]; 192 h, Female, F344) of 16300 ng/g, a concentration in kidney (Rat [21]; 192 h, Female, Harlan Sprague Dawley) of 2010 ng/g and a concentration in kidney (Rat [21]; 528 h, Female, F344) of 12700 ng/g. It also gave a concentration in kidney (Rat [21]; 1200 h, Male, Harlan Sprague Dawley) of 5590 ng/g, a concentration in liver (Rat [22]) of 70300 ng/g and a concentration in kidney (Rat [23]) of 11300 ng/g.
For O=C(O)COc1ccc(Cl)cc1Cl [2,4-Dichlorophenoxyacetic acid], the concentration in plasma (Hamster [24]; 2.5 min) was 146 ng/mL, the concentration in plasma (Hamster [24]; 5 min) was 4920 ng/mL and the concentration in plasma (Hamster [24]; 10 min) was 1970 ng/mL. It also gave a concentration in plasma (Hamster [24]; 0.25 h) of 6170 ng/mL, a concentration in plasma (Hamster [24]; 1 h) of 492 ng/mL and a concentration in plasma (Hamster [24]; 2 h) of 1870 ng/mL. The concentration in plasma (Hamster [25]; 5 min) was 55300 ng/mL, the concentration in plasma (Hamster [25]; 40 min) was 3090 ng/mL and the concentration in plasma (Mouse [26]) was 1730 ng/mL.
C=CCc1ccc(OC)c(OC)c1 [Methyleugenol] gave a concentration in plasma (Rat [27]; 5 min) of 28900 ng/mL, a concentration in plasma (Rat [27]; 3 h) of 158 ng/mL and a concentration in plasma (Rat [28]; 0.5 h) of 1520 ng/mL. It also gave a concentration in plasma (Rat [28]; 0.75 h) of 768 ng/mL, a concentration in plasma (Rat [29]; 2 min) of 59100 ng/mL and a concentration in plasma (Rat [29]; 6 h) of 114 ng/mL. For the same molecule, the concentration in plasma (Rat [30]; 20 min) was 146 ng/mL and the concentration in plasma (Rat [30]; 5 h) was 5.58 ng/mL.
With CCC1(c2ccccc2)C(=O)NCNC1=O [Primidone] the concentration in plasma (Rat [31]) was 14000 ng/mL.
